Measured values collected from several papers.
Organism: Trypanosoma cruzi
Effect on: parasite growth
Notes: intracellular, amastigote

Structure (SMILES)	test	system	setting	endpoint	value
O=C(N[C@@H](Cc1ccccc1)C(=O)c1nccs1)[C@H](Cc1ccccc1)NC(=O)N1CCOCC1		TULAHUEN		IC50	31.7 µM
COc1ccc(Nc2nc(-c3ccco3)nc3ccccc23)cc1	imaging	U2OS		IC50	11.4 µM
O=C(Cn1ccnc1[N+](=O)[O-])NCc1ccccc1		TULAHUEN	6 days	EC90	1.64 µM
c1ccc(C2CCN(c3nc(-c4ccco4)nc4ccccc34)C2)nc1 (stereo not shown)	imaging	U2OS		IC50	50 µM
O=C(N[C@@H](Cc1ccccc1)C(=O)c1cn(COCc2ccccc2)nn1)[C@H](Cc1ccccc1)NC(=O)N1CCOCC1		TULAHUEN		IC50	32.2 µM
Cc1ccc2nc(-c3ccc(F)c(F)c3)c(CN3CCC(Cc4ccccc4)CC3)n2c1		TULAHUEN	6 days	EC90	4.7 µM
COC(=O)c1ccc(NCc2cncn2Cc2ccccc2Cl)cc1-c1ccccc1		mouse Fibroblast		EC50	0.1 to 1 µM
O=C(N[C@H](Cc1c[nH]c2ccccc12)C(=O)Nc1ccncc1)c1ccc(-c2cc(F)ccc2F)cc1F	imaging	C2C12	72 h	EC50	0.0013 µM
COc1ccc(Nc2nc(-c3ccncc3)nc3ccccc23)cc1	imaging	U2OS		IC50	24.5 µM
COC(=O)c1ccc(NCc2cncn2Cc2ccccc2[N+](=O)[O-])cc1-c1ccccc1		mouse Fibroblast		EC50	0.1 to 1 µM
